# Measurements reported in ChEMBL document CHEMBL2429825, “Structure-activity studies of divin: an inhibitor of bacterial cell division” (ACS Med Chem Lett, 2013).
# Activity calls are given as the source filed them. The calls are words filed in the database; no cut-off is given here.
# Legend:
# Escherichia coli = test: Antimicrobial activity against tolc-defecient Escherichia coli BW25113 after 17 hrs by two-fold serial dilution technique; format: functional; conditions: BW25113, 17 h
# Summary of the method: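 MIC by serial dilution following a CLSI protocol. E. coli BW25113 ΔtolC was grown in M8 medium.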
# Caulobacter vibrioides [1] = test: Antimicrobial activity against Caulobacter crescentus CB15N after 17 hrs by two-fold serial dilution technique; format: functional
# Caulobacter vibrioides [2] = test: Antimicrobial activity against Caulobacter crescentus CB15N assessed as cell division arrest after the initiation of midcell constriction at MIC after 17 hrs by phase contrast microscopy; format: functional, organism-based
# Summary of the method: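 C. crescentus CB15N cells were incubated with compound for 17 h, then imaged to score cell-division phenotype at the midcell constriction stage.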
# [3] = Solubility of the compound by light scattering fluorescence spectrophotometry; format: physicochemical
# Summary of the method: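 Solubility was measured in M8 medium containing 2% DMSO by a light-scattering assay.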
# Vibrio cholerae = test: Antimicrobial activity against clinical isolates of Vibrio cholerae by serial dilution technique; format: functional
# Klebsiella aerogenes = test: Antimicrobial activity against clinical isolates of Enterobacter aerogenes by serial dilution technique; format: functional
# Summary of the method: (§1)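 Clinical pathogenic isolates were tested for growth inhibition in M8 medium.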
# Salmonella typhimurium = test: Antimicrobial activity against clinical isolates of Salmonella typhimurium by serial dilution technique; format: functional, Salmonella enterica subsp. enterica serovar Typhimurium; conditions: Salmonella enterica; summary of the method: as §1
# Shigella boydii = test: Antimicrobial activity against clinical isolates of Shigella boydii by serial dilution technique; format: functional; summary of the method: as §1
# Acinetobacter baumannii = test: Antimicrobial activity against clinical isolates of Acinetobacter baumannii by serial dilution technique; format: functional; summary of the method: as §1
# Klebsiella pneumoniae = test: Antimicrobial activity against clinical isolates of Klebsiella pneumoniae by serial dilution technique; format: functional; summary of the method: as §1
# Morganella morganii = test: Antimicrobial activity against clinical isolates of Morganella morganii by serial dilution technique; format: functional; summary of the method: as §1
# Caulobacter vibrioides [4] = test: Bacteristatic activity against Caulobacter crescentus CB15N assessed as inhibition of cell growth at 2.5 to 20 uM by plate reader analysis; format: functional, organism-based
Compound,MIC (Escherichia coli) [µM],MIC (Caulobacter vibrioides [1]) [µM],Activity (Caulobacter vibrioides [2]),solubility kinetic [3] [µM],also measured
C/C(=N\NC(=O)CCn1c(C)nc2ccccc21)c1c(O)ccc2ccccc12,> 50,> 20,,,
O=C(CCn1cnc2ccccc21)N/N=C/c1c(O)ccc2ccccc12,12.5,7.5,Active,30,
Cc1nc2ccccc2n1CCC(=O)N/N=C/c1ccc(F)c2ccccc12,> 50,> 20,,,
CN(C)Cc1nc2ccccc2n1CCC(=O)N/N=C/c1c(O)ccc2ccccc12,12.5,5,,90,
COc1ccc2ccccc2c1/C=N/NC(=O)CCn1c(C)nc2ccccc21,> 50,> 20,,,
CC(=O)Oc1ccc2ccccc2c1/C=N/N(C(C)=O)C(=O)CCn1c(C)nc2ccccc21,50,> 40,,,
Cc1nc2ccccc2n1CCC(=O)N/N=C/c1ccc(N(C)C)c2ccccc12,> 50,> 20,,,
O=C(CCn1c(C(F)(F)F)nc2ccccc21)N/N=C/c1c(O)ccc2ccccc12,> 50,7.5,,30,
Cc1nc2ccccc2n1CCCC(=O)N/N=C/c1c(O)ccc2ccccc12,10,5,Active,120,
Cc1nc2ccccc2n1CCC(=O)N/N=C/c1cccc2ccccc12,50,> 20,,,
Cc1nc2ccccc2n1CCC(=O)NNCc1c(O)ccc2ccccc12,50,40,,,
Cc1nc2cnccc2n1CCC(=O)N/N=C/c1c(O)ccc2ccccc12,12.5,5,Active,90,
Cc1nc2ccccc2n1CCC(=O)N/N=C/c1c(O)ccc2ccccc12,12.5,5,Active,20,MIC (Vibrio cholerae): 6 µM; MIC (Klebsiella aerogenes): 50 µM; MIC (Salmonella typhimurium): 50 µM; MIC (Shigella boydii): 50 µM; MIC (Acinetobacter baumannii): 50 µM; MIC (Klebsiella pneumoniae): > 50 µM; MIC (Morganella morganii): > 50 µM
Cc1nc2ccccc2n1CCC(=O)N/N=C/c1c(O)ccc2cc(O)ccc12,12.5,5,,,
C=CCOc1ccc2ccccc2c1/C=N/NC(=O)CCn1c(C)nc2ccccc21,> 50,> 20,,,
Cc1nc2ccncc2n1CCC(=O)N/N=C/c1c(O)ccc2ccccc12,25,10,,,
[N-]=[N+]=NCc1nc2ccccc2n1CCC(=O)N/N=C/c1c(O)ccc2ccccc12,12.5,5,Active,20,
COc1ccc2ccccc2c1/C=N/NC(=O)CCn1c(C(F)(F)F)nc2ccccc21,> 50,> 20,,,
Cc1nc2cc(Cl)ccc2n1CCC(=O)N/N=C/c1c(O)ccc2ccccc12,7.5,5,Active,210,Activity (Caulobacter vibrioides [4]): Active
Cc1nc2ccccc2n1CCC(=O)N/N=C/c1ccccc1O,50,15,,,
Cc1nc2ccccc2n1CC(=O)N/N=C/c1c(O)ccc2ccccc12,25,5,,20,
Cc1nc2ccccc2n1CCC(=O)N/N=C/c1ccccc1F,> 50,> 20,,,
Cc1nccn1CCC(=O)N/N=C/c1c(O)ccc2ccccc12,12.5,7.5,Active,10,
Cc1nc2ccccc2n1CCC(=O)N/N=C/c1ccc(O)c2ccccc12,> 50,> 20,,,
Cc1nc2cc(Cl)c(Cl)cc2n1CCC(=O)N/N=C/c1c(O)ccc2ccccc12,6.3,3.8,Active,90,MIC (Vibrio cholerae): 3 µM; MIC (Klebsiella aerogenes): 12 µM; MIC (Salmonella typhimurium): 25 µM; MIC (Shigella boydii): 25 µM; MIC (Acinetobacter baumannii): 50 µM; MIC (Klebsiella pneumoniae): 50 µM; MIC (Morganella morganii): > 50 µM; Activity (Caulobacter vibrioides [4]): Active
